Values after ≈ are worked out from the molar mass of the structure shown.
What was measured:
[1] = tested on: L1210; experiment: In vitro cytotoxicity against L1210 murine lymphocytic leukemia cell lines; type: functional, cell-based; details: Mus musculus
Procedure, shortened: (§1)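 MTT assay on suspension lines dispersed to single cells (L1210 RPMI/10% DHS; ADJ/PC6 DMEM/20% DHS plus hydrocortisone, insulin; H69 RPMI/10% FCS; Walker 256 DMEM/10% DHS), 1×10^3–8×10^3 cells/well. Continuous exposure 72–144 h, 37 °C; MTT 4–5 h, plates spun, formazan in DMSO, A540 vs untreated control. 3–6 replicate wells, each assay at least twice.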

[2] = tested on: ADJ/PC6 plasmacytoma (Mus musculus); experiment: In vitro cytotoxicity against PC6 murine plasmacytoma cell lines
[3] = tested on: NCI-H69; experiment: In vitro cytotoxicity against human small cell lung cancer H69 cell lines; type: functional, cell-based; procedure, shortened: as §1
[4] = In vitro cytotoxicity against walker rat carcinoma 256 cell lines; type: functional; procedure, shortened: as §1
[5] = Half-life was determined in water at 7.5 pH at room temperature; type: ADME; details: pH 7.5
Procedure, shortened: (§2)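 Compound added from 50 mM DMSO stock to 10 mL of medium in polypropylene tubes, final 100 μM; tubes held in water baths at 37 °C or ambient (20–24 °C). Remaining parent measured by HPLC on C8 column, UV 225 nm; t1/2 from semilog plot of peak area versus time. Run on at least two occasions, variation 2–22%.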

[6] = Aqueous solubility was determined; type: physicochemical
[7] = Half-life was determined in 5%dextrose at 4.0 pH at room temperature; type: ADME; details: 5% dextrose solution, pH 4; procedure, shortened: as §2
[8] = Half-life was determined in water at 7.5 pH at 37 degree C; type: ADME; details: pH 7.5; procedure, shortened: as §2
[9] = Half-life was determined in 0.9%sodium chloride at 5.2 pH at room temperature; type: ADME; details: 0.9% sodium chloride solution, pH 5.2; procedure, shortened: as §2
[10] = Half-life was determined in water at 2.0 pH at 37 degree C; type: ADME; details: pH 2; procedure, shortened: as §2
[11] = In vitro cytotoxicity against GCT cell lines; type: functional, cell-based; details: Homo sapiens
Procedure, shortened: (§3)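 MTT assay on GCT-27 and GCT-27/CisR (DMEM, 10% FCS, glutamine, hydrocortisone, insulin), trypsinized to single cells, 1×10^3–8×10^3 cells/well. Continuous drug exposure, 72–144 h at 37 °C, 8% CO2; MTT 4–5 h, formazan in DMSO, A540 (ref 690) as fraction of untreated control. 3–6 replicate wells per concentration, each assay at least twice.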

[12] = In vitro cytotoxicity against GCT / cisR cell lines; type: functional, cell-based; details: Homo sapiens; procedure, shortened: as §3
[13] = Half-life was determined in water at 5.0 pH at room temperature; type: ADME; details: pH 5; procedure, shortened: as §2
[14] = Half-life was determined in water at 5.0 pH at 37 degree C; type: ADME; details: pH 5; procedure, shortened: as §2

Compound | half-life [5] | solubility [6] | half-life [7] | half-life [8] | half-life [9] | half-life [10] | half-life [13] | half-life [14] | IC50 [1] | IC50 [2] | IC50 [3] | IC50 [4] | IC50 [11] | IC50 [12]
OCN(CC(F)(F)F)c1nc(NCC(F)(F)F)nc(NCC(F)(F)F)n1 | – | – | – | – | – | – | – | – | 83.2 µM | 77.6 µM | 42.3 µM | 22.5 µM | – | –
OCOCN(CC(F)(F)F)c1nc(N(CO)CC(F)(F)F)nc(N(CO)CC(F)(F)F)n1 | – | – | – | – | – | – | – | – | – | 29.8 µM | 13.4 µM | – | 25.8 µM | 23.7 µM
CNc1nc(NCC(F)(F)F)nc(N(CO)CC(F)(F)F)n1 | – | – | – | – | – | – | – | – | 112 µM | 71.4 µM | 32.2 µM | 27.5 µM | – | –
CN(CO)c1nc(N(C)CO)nc(N(C)CO)n1 [TRIMELAMOL] | – | 4500 µg/mL (≈ 17400 µM) | 5.83 h | 2 h | 4.58 h | – | 13.7 h | 3.33 h | 33.4 µM | 12.9 µM | 8.5 µM | 9.4 µM | 24.3 µM | 30.9 µM

Second part, led by results:

half-life [5] | solubility [6] | half-life [7] | half-life [8] | half-life [9] | half-life [10] | half-life [13] | half-life [14] | Compound | IC50 [1] | IC50 [2] | IC50 [3] | IC50 [4] | IC50 [11] | IC50 [12]
85 h | 30 µg/mL (≈ 64.9 µM) | 50 h | 11.5 h | 95 h | 1 h | – | – | OCN(CC(F)(F)F)c1nc(N(CO)CC(F)(F)F)nc(N(CO)CC(F)(F)F)n1 | 55.1 µM | 29.5 µM | 12.8 µM | 12.2 µM | – | –
75.2 h | 1000 µg/mL (≈ 3000 µM) | 180 h | 4.58 h | 135 h | 5.83 h | 102 h | 16 h | N#CCN(CO)c1nc(N(CO)CC#N)nc(N(CO)CC#N)n1 | 32.4 µM | 19.4 µM | 11.8 µM | 7.5 µM | – | –
– | 30 µg/mL (≈ 90.8 µM) | – | 7.5 h | – | 0.667 h | – | – | C#CCN(CO)c1nc(N(CO)CC#C)nc(N(CO)CC#C)n1 | 47.8 µM | 35.2 µM | 13.1 µM | 14.1 µM | 53.9 µM | 47.3 µM
